This sample holds only a part of the variants without activity.
B1: tRNA (parent)
chain: GUUCCGUUGGCGUAAUGGUAACGCGUCUCCCUCCUAAGGAGAAGACUGCGGGUUCGAGUCCCGUACGGAACG

Variants of: B1
Assay: yeast fitness relative to wild type (ratio to wild type); higher = fitter; tRNA-Arg(CCU), competitive growth, 37 C, YPD
How it was run: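 Changes in genotype frequencies gave Darwinian fitness relative to wild type. Frequencies were read by 100-nucleotide paired-end sequencing of gene amplicons before and after pooled Saccharomyces cerevisiae strains, carrying tRNA-Arg(CCU) gene variants at the native locus, were competed in YPD at 37°C for 24 hours in six replicates. A genotype was kept only with ≥ 100 starting reads, and estimates < 0.5 were set to 0.5.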

Q: With C30G C46U A65C as the variant, how does the yeast fitness read?
A: ≤ 0.5

Q: For C30U G44A G48C, which yeast fitness is on record?
A: ≤ 0.5

Q: Which yeast fitness does the source give for C31U U53C C62U here?
A: ≤ 0.5

Q: For C31G C55G A65G, which yeast fitness is on record?
A: ≤ 0.5

Q: For U32A G58C C66A, which yeast fitness is on record?
A: ≤ 0.5

Q: For C31G U35C C46U, which yeast fitness is on record?
A: 0.582

Q: For C31U C60U G67A A69U, which yeast fitness is on record?
A: ≤ 0.5

Q: Which yeast fitness does the source give for U32C C33G G67C here?
A: ≤ 0.5

Q: With C30A U54C G63A as the variant, how does the yeast fitness read?
A: 0.601

Q: With C31G U53C as the variant, how does the yeast fitness read?
A: 0.662

Q: With C31G A45U C49G A70U as the variant, how does the yeast fitness read?
A: ≤ 0.5

Q: Which yeast fitness does the source give for C31G A36U G39A here?
A: ≤ 0.5

Q: Which yeast fitness does the source give for C31U G63C G67C A69U here?
A: 0.511

Q: For C30U A45C A69U, which yeast fitness is on record?
A: 0.704

Q: Which yeast fitness does the source give for C31G U54G here?
A: 0.6

Q: With C31U U47G A65U as the variant, how does the yeast fitness read?
A: ≤ 0.5

Q: For U32A G67A, which yeast fitness is on record?
A: 0.766

Q: With U32A G58C A69U as the variant, how does the yeast fitness read?
A: 0.56

Q: Which yeast fitness does the source give for C31U A45C C61G A65C here?
A: ≤ 0.5

Q: With U32A A36U G44C A45G as the variant, how does the yeast fitness read?
A: 0.516

Q: Which yeast fitness does the source give for C31U C55U A70U here?
A: 0.567

Q: For C30G G58C C60U A65G, which yeast fitness is on record?
A: ≤ 0.5

Q: Which yeast fitness does the source give for C30G A36U C61U here?
A: 0.504

Q: For U32C G39C, which yeast fitness is on record?
A: 0.765

Q: For C31G A36C U47C, which yeast fitness is on record?
A: ≤ 0.5

Q: Which yeast fitness does the source give for C31U U47A here?
A: 0.817

Q: For C30U A57G, which yeast fitness is on record?
A: 0.709

Q: With C30G C34G as the variant, how does the yeast fitness read?
A: ≤ 0.5

Q: With C30U G39A A40C U53A as the variant, how does the yeast fitness read?
A: 0.565

Q: Which yeast fitness does the source give for C31G A36C C61U here?
A: ≤ 0.5

Q: Which yeast fitness does the source give for C31U G68A A69G here?
A: 0.702

Q: With C31G G38A G52A C61A G63A as the variant, how does the yeast fitness read?
A: ≤ 0.5

Q: Which yeast fitness does the source give for U32C G51A here?
A: 0.851

Q: With C30G G48A U53C as the variant, how does the yeast fitness read?
A: ≤ 0.5

Q: For C30G C46G A57U C66U A70U, which yeast fitness is on record?
A: ≤ 0.5

Q: Which yeast fitness does the source give for C31A U54C here?
A: 0.562

Q: Which yeast fitness does the source give for C31U A40U U54C here?
A: 0.541

Q: With C30U C60A A70C as the variant, how does the yeast fitness read?
A: ≤ 0.5

Q: Which yeast fitness does the source give for C31U A69U A70C here?
A: 0.778

Q: Which yeast fitness does the source give for C31A A43G A45C here?
A: 0.541

Q: With C31U C33U A42C C49U A65C as the variant, how does the yeast fitness read?
A: ≤ 0.5

Q: For C31G A45U G58U C62U, which yeast fitness is on record?
A: ≤ 0.5

Q: Which yeast fitness does the source give for C30G C34U A45C U53G C61G here?
A: ≤ 0.5

Q: With C30G A43U as the variant, how does the yeast fitness read?
A: 0.635

Q: For C30G A43C, which yeast fitness is on record?
A: 0.549

Q: With C30U G56A as the variant, how does the yeast fitness read?
A: 0.942

Q: For U32C A43G C66U, which yeast fitness is on record?
A: 0.758

Q: Which yeast fitness does the source give for C30G A42C C55U here?
A: ≤ 0.5

Q: For C31G C66U, which yeast fitness is on record?
A: 0.867

Q: For C31U G48A A69C, which yeast fitness is on record?
A: 0.772

Q: With C31A G56A G67A A69U as the variant, how does the yeast fitness read?
A: ≤ 0.5

Q: Which yeast fitness does the source give for C31A C33G A42C G48A U54A here?
A: ≤ 0.5

Q: Which yeast fitness does the source give for C31G C62G here?
A: 0.827

Q: With U32C A40G G41A as the variant, how does the yeast fitness read?
A: ≤ 0.5

Q: With C30G G50U C66U as the variant, how does the yeast fitness read?
A: 0.573

Q: With U32C A37U C49G A70U as the variant, how does the yeast fitness read?
A: 0.664

Q: For C30G A40U C46U A69G, which yeast fitness is on record?
A: ≤ 0.5

Q: Which yeast fitness does the source give for C31A G52C A65U here?
A: ≤ 0.5

Q: Which yeast fitness does the source give for C31U G52A G68C here?
A: ≤ 0.5

Q: With C31A U59A A70C as the variant, how does the yeast fitness read?
A: ≤ 0.5

Q: With C31U U54A C62G G68C as the variant, how does the yeast fitness read?
A: ≤ 0.5

Q: For C31U C61A C62U A65U, which yeast fitness is on record?
A: ≤ 0.5

Q: With C31U C60A G67A as the variant, how does the yeast fitness read?
A: ≤ 0.5

Q: For C31G A45G G56U, which yeast fitness is on record?
A: 0.561

Q: Which yeast fitness does the source give for C31U C46A A57C A65U here?
A: ≤ 0.5

Q: With C30U G67U as the variant, how does the yeast fitness read?
A: 0.83

Q: With C31U C62U G63A as the variant, how does the yeast fitness read?
A: 0.617

Q: Which yeast fitness does the source give for U32C G48A A57C here?
A: ≤ 0.5

Q: With C31A A43U A57G as the variant, how does the yeast fitness read?
A: 0.559

Q: For C30U G50A, which yeast fitness is on record?
A: 0.83

Q: With C31U U53G as the variant, how does the yeast fitness read?
A: 0.644

Q: For C30G A43U G48C C55A C66U, which yeast fitness is on record?
A: ≤ 0.5

Q: With C31G C34G A42C C66G as the variant, how does the yeast fitness read?
A: ≤ 0.5

Q: For C31U C34A, which yeast fitness is on record?
A: 0.863

Q: With C31U C46A A57U C60U as the variant, how does the yeast fitness read?
A: ≤ 0.5

Q: With C31U C61G C66G as the variant, how does the yeast fitness read?
A: ≤ 0.5

Q: With U32A A70C as the variant, how does the yeast fitness read?
A: 0.741

Q: For C31U C46G G50A C61U, which yeast fitness is on record?
A: 0.649

Q: With C31U U32C as the variant, how does the yeast fitness read?
A: 0.812

Q: For C30U C55A, which yeast fitness is on record?
A: 0.667

Q: With U32C C34G A65U A70G as the variant, how does the yeast fitness read?
A: ≤ 0.5

Q: For C31A G52C U64C, which yeast fitness is on record?
A: ≤ 0.5

Q: Which yeast fitness does the source give for C30G U47C G51A C66U here?
A: ≤ 0.5

Source: the RNAGym collection of RNA variant scans (doi:10.1126/science.aae0568)
